Screening results: PubChem BioAssay, several laboratories
Compounds with a hit are over-represented: about 2.7% of the library has one in this group of screens.
MC4R barr agon = agonists of human melanocortin 4 receptor (MC4R) beta-arrestin. P32245. U2OS MC4R beta-arrestin complementation, luminescence; percent of melanotan II response, DMSO zero. activation, % at 8.9 µM. actives 0.98% (n = 360,000);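 active means activation above a per-plate cutoff, the mean activation of sample wells on that plate plus 3 SD, cut at about 8% in these data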
NTR1 ag = NTR1 (human) agonism. P30989. NTR1-U2OS beta-arrestin-GFP spot imaging, agonist mode. activation, % at 20 µM. actives 0.17% (n = 330,000);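 active means activation at or above 40% of the spot to cytoplasm intensity ratio, with at least 20 cells analyzed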
HTR2A ag = mouse HTR2A agonism via beta-arrestin recruitment; CHO-K1 mHTR2A beta-arrestin complementation, luminescence; percent of 30 µM serotonin response; activation, % at 7.6 µM; actives 0.66% (n = 360,000); AID 624169;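 active means activation above a run cutoff, the mean activation of all tested compounds plus 3 SD, cut at about 14% in these data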
PREPL inh = inhibitors of human prolyl oligopeptidase-like enzyme PREPL; Q4J6C6; recombinant PREPL, fluorescence polarization activity-based probe; inhibition, % at 5.96 µM; actives 0.68% (n = 320,000); AID 2751
Target sequence (Q4J6C6 whole entry, looked up): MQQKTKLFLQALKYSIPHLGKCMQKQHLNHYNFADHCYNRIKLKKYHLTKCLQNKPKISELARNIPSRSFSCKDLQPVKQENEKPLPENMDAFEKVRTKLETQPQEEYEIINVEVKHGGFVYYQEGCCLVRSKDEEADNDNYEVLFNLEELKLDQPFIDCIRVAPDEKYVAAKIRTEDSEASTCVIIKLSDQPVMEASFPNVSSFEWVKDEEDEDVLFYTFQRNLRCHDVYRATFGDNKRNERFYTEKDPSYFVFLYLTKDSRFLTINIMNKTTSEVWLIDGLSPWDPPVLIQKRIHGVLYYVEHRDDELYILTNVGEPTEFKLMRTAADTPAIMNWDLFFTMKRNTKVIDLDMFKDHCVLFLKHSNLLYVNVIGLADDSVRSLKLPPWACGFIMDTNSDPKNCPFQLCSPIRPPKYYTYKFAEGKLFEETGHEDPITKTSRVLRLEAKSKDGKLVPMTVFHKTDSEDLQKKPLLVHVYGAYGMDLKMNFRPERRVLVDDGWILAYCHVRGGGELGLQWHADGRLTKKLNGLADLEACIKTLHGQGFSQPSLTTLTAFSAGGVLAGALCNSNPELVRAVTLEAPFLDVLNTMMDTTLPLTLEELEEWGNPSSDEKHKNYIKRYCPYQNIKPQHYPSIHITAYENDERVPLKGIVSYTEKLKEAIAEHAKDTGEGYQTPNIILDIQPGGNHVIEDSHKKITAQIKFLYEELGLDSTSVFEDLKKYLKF
Lipid droplet = modulators of hepatic lipid droplet formation. inhibition, % at 6.5 µM. actives 0.4% (n = 240,000). AML12 mouse hepatocytes, oleate lipid droplets, BODIPY imaging;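 active means lipid droplet intensity inhibited by at least 50%, with more than 500 cells counted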
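Assay system: AML12 hepatocytes (mouse) / Also added: 100 µM oleic acid challenge / Times: overnight treatment with compound plus oleate / Detection: high-content imaging of BODIPY-stained droplets and DAPI nuclei / Evaluation: % inhibition of lipid droplet signal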
MC4R antag cAMP = antagonists of human melanocortin 4 receptor (MC4R) | MC4R-expressing cells, MTII-stimulated cAMP, LANCE TR-FRET | actives 0.48% (n = 360,000) | inhibition, % at 6.5 µM | AID 540295;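 active means inhibition above its plate's cutoff, the mean of tested wells on that plate plus 3 SD, cut at about 29% in these data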
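Material: human MC4R-expressing U2OS cells. Probe or stimulus: Melanotan II challenge. Dosing: 6.5 µM single dose. Times: 30-min compound, 1-h challenge, 1-h detection, room temperature. Technique: TR-FRET with Eu-cAMP and labeled anti-cAMP, 671 nm. Replication: singlicate.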
PREPL inh cf = human PREPL inhibition, confirmation; shares compounds with PREPL inh; actives 67% (n = 2,000); inhibition, % at 5.96 µM; recombinant PREPL, fluorescence polarization activity probe
Of the large screens only hits and unclear results are named; the others gave an inactive call (follow-up assays come after a bar, where shown). Unless noted, no stated cut-off is given here; in the data, active means inhibition above about 43%; inactive means the rest.

COc1ccc2[nH]c3c(c2c1)CCN1C(=O)C(CC(=O)NCCCn2ccnc2)C[C@H](C(=O)N(C(C)C)C(C)C)[C@@]31C (some centres not stated)	none (no result: PREPL inh, Lipid droplet)
CCC(=O)NC(Cc1ccccc1)c1nc2ccccc2[nH]1 (configuration not stated)	none (no result: PREPL inh)
C=CCOc1ccc(C=NNc2ccc(S(=O)(=O)Nc3ccccc3C(=O)O)cc2[N+](=O)[O-])cc1OC	PREPL inh 62 (no result: Lipid droplet) | PREPL inh cf inactive
CN(CC(=O)Nc1ccc(Cl)c(C(F)(F)F)c1)C(=O)Cc1n[nH]c(=O)c2ccccc12	PREPL inh 57 (no result: Lipid droplet) | PREPL inh cf inactive
CC(C)c1ccc(CNc2ccc(N3CCOCC3)cc2)cc1	PREPL inh 52 | PREPL inh cf 55
Cc1cc(C(=O)Nc2nc(-c3ccccn3)cs2)ccc1[N+](=O)[O-]	none
Cc1ccc2oc(-c3ccc(C)c(NC(=O)Cc4cccs4)c3)nc2c1	none (no result: Lipid droplet)
O=C(Cc1ccccc1)N/N=C/c1ccc(-c2ccc([N+](=O)[O-])cc2)o1	none
Cn1cc(C(=O)NS(=O)(=O)Nc2ccc(Br)cn2)c2ccccc21	none
CC(C)NCC(O)Cn1c2c(c3ccccc31)CCc1c-2cnn1-c1ccccc1 (configuration not stated)	PREPL inh 66 (no result: Lipid droplet) | PREPL inh cf 82
Cc1nn(-c2ccc(Br)cc2)c(=O)c2ccccc12	PREPL inh 75 (no result: Lipid droplet) | PREPL inh cf inactive
COC(=O)/C(C#N)=C/c1c(N2CCN(c3ccc(OC)cc3)CC2)nc2c(C)cccn2c1=O	PREPL inh 48 | PREPL inh cf 46
CCOC(=O)Cn1c(=N)n(CCOc2ccc(OC)cc2)c2ccccc21	none
CNC[C@H]1Oc2c(NS(=O)(=O)c3cccs3)cccc2C(=O)N([C@H](C)CO)C[C@@H]1C	none (no result: Lipid droplet)
CCS(=O)(=O)Nc1ccc(-c2nnc(SCC(=O)OC)o2)cc1	none (no result: Lipid droplet)
CC1(C)N=C(N)N=C(N)N1c1ccc(F)cc1F	none (no result: Lipid droplet)
COc1cccc(-c2ccc(SCC(=O)NC3CCCCC3)nn2)c1	PREPL inh 44 | PREPL inh cf inactive
C#CCOCCOCCOCCNc1nc(N2CCN(C(=O)CCCCCCCCCCNC(=O)[C@H](CCCCN)n3cc(C)nn3)CC2)nc(N2CCN(C(=O)CCCCCCCCCCNC(=O)[C@H](CCCN=C(N)N)n3cc(C[C@@H](C)CC)nn3)CC2)n1	PREPL inh 47 (no result: MC4R barr agon, HTR2A ag, Lipid droplet, MC4R antag cAMP) | PREPL inh cf 56
CC(C)Nc1nnc(SCC(=O)Nc2ccc3c(c2)C(=O)c2ccccc2C3=O)s1	PREPL inh 44 (no result: NTR1 ag) | PREPL inh cf 52
CNC(=O)/C(C#N)=C/c1c(N2CCN(c3ccc(OC)cc3)CC2)nc2c(C)cccn2c1=O	PREPL inh 52 | PREPL inh cf 44
CCNC(=O)N1C[C@H]2CON(C)[C@H]2C[C@H]1c1ccccc1Br	none (no result: NTR1 ag, PREPL inh, Lipid droplet)
C[C@@H]1CN([C@H](C)CO)C(=O)CCCn2nncc2CO[C@H]1CN(C)Cc1cccc(C(F)(F)F)c1	none (no result: NTR1 ag, PREPL inh, Lipid droplet)
COc1ccc(-c2cc(-c3ccc(OC)c(OC)c3)n[nH]2)c(O)c1	PREPL inh 46 | PREPL inh cf inactive
CCN1CCc2c(sc(NC(=O)Nc3ccc(Cl)c(Cl)c3)c2C(N)=O)C1	PREPL inh 70 (no result: NTR1 ag) | PREPL inh cf 54
CCOc1ccc(/C=N/NC(=O)C(O)c2ccccc2)c(O)c1 (configuration not stated)	none
c1cc2c(cc1CNc1ccc(N3CCOCC3)cc1)OCO2	PREPL inh 57 (no result: Lipid droplet) | PREPL inh cf inactive
Cc1ccc(C)c(S(=O)(=O)N2CCN(C(=O)CCC(=O)NCc3ccc(Cl)cc3Cl)CC2)c1	none (no result: NTR1 ag, PREPL inh, Lipid droplet)
COc1cccc(OC)c1C(=O)OCC(=O)NCCNC(=O)COC(=O)c1c(OC)cccc1OC	none (no result: NTR1 ag, PREPL inh, Lipid droplet)
C#CCOCCOCCOCCNc1nc(N2CCN(C(=O)CCCCCCCCCCNC(=O)[C@H](CCCCN)n3cc(CCO)nn3)CC2)nc(N2CCN(C(=O)CCCCCCCCCCNC(=O)[C@H](CCCCN)n3cc(C[C@@H](C)CC)nn3)CC2)n1	PREPL inh 45 (no result: MC4R barr agon, HTR2A ag, Lipid droplet, MC4R antag cAMP) | PREPL inh cf 55
Cc1ccc(NC(=O)CN2C(=O)NC(C)(CC(C)C)C2=O)c(Br)c1 (configuration not stated)	none (no result: Lipid droplet)
COc1cccc(C2=CC(c3ccc(N(C)C)cc3)n3nnnc3N2)c1 (configuration not stated)	PREPL inh 70 (no result: Lipid droplet) | PREPL inh cf 54
COc1cc2c(cc1OC)C(C(=O)NC(C)c1ccccc1)CC(=O)N2 (configuration not stated)	none
CC(=O)Oc1ccc2c(c1)Oc1cc(OC(C)=O)ccc1C21OC(=O)c2ccccc21	PREPL inh 95 | PREPL inh cf 112
O=C1[C@@H]2Cc3c([nH]c4ccccc34)C(c3ccccc3)N2C(=O)CN1C1CCN(Cc2ccccc2)CC1 (some centres not stated)	none
Cc1ccsc1/C=N/N=C1\C(=O)Nc2ccccc21	PREPL inh 53 | PREPL inh cf 52
CC12CCC(=O)N1C(C(=O)N1CCN(c3ccc([N+](=O)[O-])cc3)CC1)CS2 (configuration not stated)	PREPL inh 47 (no result: Lipid droplet) | PREPL inh cf inactive
Cc1c(CNC(=O)c2c([N+](=O)[O-])cnn2C)cnn1C	none
O=C(NC(=S)Nc1ccc(N2CCN(C(=O)c3ccccc3)CC2)cc1)c1cccs1	PREPL inh 51 | PREPL inh cf inactive
Nc1c(C(=O)NCCN2CCOCC2)c2nc3ccccc3nc2n1-c1cccc(F)c1	none (no result: Lipid droplet)
O=C(O)Cn1cc(/C=C/[N+](=O)[O-])c2ccccc21	none
COc1ccc(CN2C(=O)CN(S(C)(=O)=O)CC2(C)C(=O)Nc2ccc3c(c2)OCCO3)cc1OC (configuration not stated)	none (no result: MC4R barr agon, NTR1 ag, PREPL inh, Lipid droplet, MC4R antag cAMP)
N#CCC(=O)Nc1ncn(Cc2ccccc2Cl)n1	PREPL inh 54 | PREPL inh cf inactive
COc1cc(N=Nc2cccc(S(N)(=O)=O)c2)c2ccccc2c1N	PREPL inh 61 (no result: NTR1 ag) | PREPL inh cf 59
COc1ccc(Cl)c(N2CCN(CCCNC(=O)Nc3ccc(C)cc3)CC2)c1	PREPL inh 47 | PREPL inh cf inactive
COc1ccccc1N1C(=O)c2ccccc2NC1c1ccncc1 (configuration not stated)	none
COc1ccc(C2CC(C(F)(F)F)n3nc(C(=O)Nc4ccc5c(c4)OCO5)cc3N2)cc1 (configuration not stated)	PREPL inh 49 (no result: Lipid droplet) | PREPL inh cf inactive
